An excerpt weighted towards active compounds, which were near 1.9% of everything screened.
ADAM17 inh – inhibits human ADAM17; recombinant ADAM17, EDANS/DABCYL FRET peptide cleavage; 370,000 compounds, 0.83% hits; P78536; inhibition, % at 6.95 µM; AID 720648;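 active means inhibition above the mean of compounds lying between control limits plus 3 SD, set per campaign, cut at about 8.5% in these data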
Target sequence (P78536 215-824 limits assumed): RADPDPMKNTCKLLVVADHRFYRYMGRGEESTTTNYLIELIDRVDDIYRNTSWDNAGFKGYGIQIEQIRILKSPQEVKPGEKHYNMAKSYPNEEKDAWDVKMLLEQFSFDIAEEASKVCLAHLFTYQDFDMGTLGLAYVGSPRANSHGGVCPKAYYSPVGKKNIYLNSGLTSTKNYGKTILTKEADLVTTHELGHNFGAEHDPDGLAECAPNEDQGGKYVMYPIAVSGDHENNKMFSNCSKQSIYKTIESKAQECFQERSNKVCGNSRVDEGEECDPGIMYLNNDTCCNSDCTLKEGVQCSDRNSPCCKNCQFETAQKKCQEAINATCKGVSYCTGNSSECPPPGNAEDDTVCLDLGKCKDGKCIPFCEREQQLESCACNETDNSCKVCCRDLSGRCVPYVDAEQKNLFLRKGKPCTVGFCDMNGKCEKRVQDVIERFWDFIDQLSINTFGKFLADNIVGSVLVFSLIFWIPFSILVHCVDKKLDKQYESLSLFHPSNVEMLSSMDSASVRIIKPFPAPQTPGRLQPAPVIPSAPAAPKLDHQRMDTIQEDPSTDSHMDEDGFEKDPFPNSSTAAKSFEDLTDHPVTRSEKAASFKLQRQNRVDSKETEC
ADAM10 inh – ADAM10 inhibition, QFRET primary screen; O14672; recombinant ADAM10, EDANS/DABCYL FRET peptide cleavage, 3 h; inhibition, % at 7 µM; 370,000 compounds, 0.62% hits;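 active means inhibition above a per-campaign cutoff equal to the mean of compounds falling between control-based bounds plus 3 SD, cut at about 20% in these data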
FAS-TE inh – blocks the thioesterase domain of human fatty acid synthase | P49327 | recombinant FAS-TE, OMFH fluorogenic substrate, fluorescence endpoint | inhibition, % at 15 µM | 360,000 compounds, 0.67% hits | AID 602261;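 active means compounds whose normalised, plate-corrected inhibition of enzyme fluorescence in the single-dose primary screen is 50% or more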
SENP1 inh – SENP1 (human) catalytic domain inhibition | inhibition, % at 10 µM | recombinant SENP1 catalytic domain, CyPet-SUMO1-YPet FRET cleavage | AID 624204 | 360,000 compounds, 0.21% hits | Q9P0U3;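 active means inhibition at least 30% at 10 µM, raw YFP signal under a set limit, fluorescence ratio 0.5 to 1.5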
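Assay system – human recombinant His6-tagged SENP1 catalytic domain enzyme · Input – SENP1 enzyme, 20 pM final · Buffer or medium – Tris pH 8 buffer plus EDTA, NaCl, BME, BSA, NP40, catalase · Schedule – 50 min reaction at room temperature · Technique – FRET read of cyan and yellow fluorescence · Control set – no-enzyme wells low, DMSO-plus-enzyme wells high control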
FAS-TE inh conf – confirmation of human fatty acid synthase thioesterase inhibitors; shares compounds with FAS-TE inh; recombinant FAS-TE, OMFH fluorogenic substrate, fluorescence; AID 624325; inhibition, % at 15 µM; 2,300 compounds, 45% hits;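 active means compounds inhibiting the enzyme by at least 50% at 15 µM in any one of the replicates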
Large screens that a line does not name were inactive (follow-up assays come after a bar, where shown).

CCC(=O)N1CCc2cc(Br)c(S(=O)(=O)N3CCC(C(=O)NCCCOC(C)C)CC3)cc21	none (no result: FAS-TE inh, SENP1 inh)
CCOC1=C2[C@H](c3cccc(Cl)c3)N(S(=O)(=O)c3ccc(C)cc3)C[C@H]2n2c(=O)n(-c3ccccc3)c(=O)n2C1	FAS-TE inh 69.5 | FAS-TE inh conf inactive
CCn1c2ccccc2c2cc(NC(=O)C3CCN(S(=O)(=O)c4cccs4)CC3)ccc21	FAS-TE inh 66 | FAS-TE inh conf inactive
Cc1nc2ccc([N+](=O)[O-])cc2c(=O)n1Cc1ccc([N+](=O)[O-])cc1	FAS-TE inh 59 | FAS-TE inh conf 63
CC1CCCC(C)N1C(=O)COC(=O)c1cc([N+](=O)[O-])ccc1N1CCOCC1 (configuration not stated)	FAS-TE inh 62.9 | FAS-TE inh conf 73.6
O=S(=O)(c1ccccc1)n1ccc(-c2cnc(-c3ccccc3)s2)n1	FAS-TE inh 62.9 | FAS-TE inh conf 58.4
CN(C)c1ccc(P(=O)(Nc2ccc([N+](=O)[O-])cc2)N2CCOCC2)c(NC(=O)c2cccs2)c1 (configuration not stated)	FAS-TE inh 53.9 | FAS-TE inh conf inactive
CC(C)(C)c1ccc(C(=O)Nc2cccc([N+](=O)[O-])c2)cc1	none
C[C@H]1[C@@H](OC(=O)Nc2cccc(Cl)c2)CC[C@@]23CCCN2C(=O)CCC[C@@H]13	none (no result: FAS-TE inh, SENP1 inh)
Cc1ccc(C)c(S(=O)(=O)ON2C(=O)c3ccccc3C2=O)c1	FAS-TE inh 83 | FAS-TE inh conf 88
O=S1(=O)C=CCN1Cc1cn(Cc2ccccc2)nn1	none (no result: FAS-TE inh, SENP1 inh)
Cc1noc(C)c1C(=O)OCC(=O)Nc1ccccc1C(=O)NC(C)c1ccccc1 (configuration not stated)	none
CC(C)C[C@@H]1COc2cc(Br)ccc2S(=O)(=O)N1Cc1cn(Cc2ccco2)nn1	none (no result: FAS-TE inh, SENP1 inh)
COc1ccc(-n2cnc3c(sc4nc(N5CCOCC5)c5c(c43)CCCC5)c2=O)cc1	FAS-TE inh 63 | FAS-TE inh conf inactive
N#Cc1ccc(CSc2nc(N)cc(N)n2)cc1	none
COc1ccc(C(=O)N/C(=C\c2cn(S(=O)(=O)N(C)C)c3ccccc23)C(=O)N2CCCC2)cc1	FAS-TE inh 80 | FAS-TE inh conf 90
O=C(C1CCN(c2cncnc2)CC1)N1CCCC1	none (no result: FAS-TE inh, SENP1 inh)
COc1cc(C(=O)COC(=O)c2cc([N+](=O)[O-])ccc2N2CCOCC2)ccc1OC(F)F	FAS-TE inh 55 | FAS-TE inh conf 57
CCN1C(=O)[C@H]2[C@@H](c3ccc(-c4ccccc4)c(OC)c3)N[C@@](Cc3ccccc3)(C(=O)OC)[C@H]2C1=O	FAS-TE inh 69 | FAS-TE inh conf inactive
Cc1cc(C)nc(SCC(=O)c2ccc(O)c(O)c2)n1	none
CCOC(=O)[C@]12CCCCC/C=C\1N(CCc1ccc(Cl)cc1)C(=O)[C@H]2CC(=O)NCc1cccc2ccccc12	none (no result: FAS-TE inh, SENP1 inh)
CCCCSc1nc2ccc(Nc3nc(N4CCOCC4)nc(N4CCOCC4)n3)cc2s1	FAS-TE inh 85.5 | FAS-TE inh conf inactive
N#Cc1cccc(Cn2ccc3ccc(-c4ccc5ccn(Cc6ccccc6)c5c4)cc32)c1	none (no result: FAS-TE inh, SENP1 inh)
Cc1coc2c1C(=O)C(=O)c1c-2ccc2c1CCCC2(C)C	FAS-TE inh 58 | FAS-TE inh conf inactive
Cc1cc(=O)[nH]c2[nH][nH]c(=O)c12	none
COc1ccc(NC(=O)CC2C(=O)N(C)C(=S)N2Cc2cccs2)cc1 (configuration not stated)	FAS-TE inh 51 | FAS-TE inh conf 58
CCOC(=O)CC[C@H]1CC[C@]2(CCCN(C(=O)c3ccccc3)C2)O1	none (no result: FAS-TE inh, SENP1 inh)
C[C@]12C(=O)N(c3cccc(F)c3)C(=O)N1[C@@H]1c3ccccc3OC[C@@H]1[C@H]2c1ccccc1	none
O=C(Nc1ccc(F)cc1)Nc1nc2ncccn2c1-c1ccc(F)cc1	none (no result: FAS-TE inh, SENP1 inh)
Cc1cccc(OC(=O)Nc2ccc(C(=O)O)c(O)c2)c1	none
O=C(Nc1cccc(C(=O)O)c1)/C(=C\c1cccc([N+](=O)[O-])c1)NC(=O)c1ccc(Br)cc1	FAS-TE inh 69.2 | FAS-TE inh conf 75.4
Cc1ccc(S(=O)(=O)N2CCOCC2)cc1C(=O)NCCN1C(=O)S/C(=C\c2ccccc2Cl)C1=O	FAS-TE inh 56 | FAS-TE inh conf inactive
O=C(COC(=O)c1ccc(S(=O)(=O)N2CCCC2)cc1)Nc1ccccc1	none
CCCSc1cc(NCCOC(=O)CCC)c([N+](=O)[O-])c2nonc12	FAS-TE inh 51 | FAS-TE inh conf 58
COc1ccc(S[C@]2(C(=O)N(C)C)CC(=O)N(S(=O)(=O)c3ccc(F)cc3)[C@@H]2c2ccc(OC)cc2)cc1	none (no result: FAS-TE inh, SENP1 inh)
CC(C)NC(=O)Nc1cccc2c1O[C@H](CN(C)C(=O)NC1CCCCC1)[C@@H](C)CN([C@H](C)CO)C2=O	none
CCOC(=O)C1=C(C(=O)OCC)C2N(Cc3ccc(C#N)cc3)c3ccccc3[C@@]23C[C@@H](C(=O)OC)N(S(=O)(=O)c2c(C)noc2C)C3=N1 (some centres not stated)	none (no result: FAS-TE inh, SENP1 inh)
Cc1nc2ccc([N+](=O)[O-])cc2c(=O)n1Cc1ccccc1Br	FAS-TE inh 71 | FAS-TE inh conf inactive
COc1cccc(-c2cnc(C(O)c3cccc(OC)c3)[nH]2)c1 (configuration not stated)	none
CC1CCCN(C(=O)COC(=O)c2cc([N+](=O)[O-])ccc2N2CCOCC2)C1 (configuration not stated)	FAS-TE inh 81.3 | FAS-TE inh conf 83.6
Cc1nn(-c2ccccc2)c(N2CCCC2)c1/C=N/NC(=O)c1cc(-c2ccccn2)nc2ccccc12	FAS-TE inh 77 | FAS-TE inh conf inactive
Cc1cccc2cc(/C=N/Nc3ccc(C(=O)O)cc3)c(Cl)nc12	FAS-TE inh 54 | FAS-TE inh conf 50
O=C(Nc1nc(-c2cccc([N+](=O)[O-])c2)cs1)C(c1ccccc1)c1ccccc1	FAS-TE inh 52.2 | FAS-TE inh conf inactive
Cc1ccc(CN2CCCCC(NC(=O)c3ccc(COc4ccccc4)cc3)C2=O)cc1 (configuration not stated)	none (no result: FAS-TE inh, SENP1 inh)
CCCSc1ccc([C@H]2N[C@@](Cc3ccccc3)(C(=O)OC)[C@H]3C(=O)N(CC)C(=O)[C@@H]23)cc1	none
CC1(C)CC1C(=O)Nc1ccc([N+](=O)[O-])cc1Br (configuration not stated)	none
COc1ccc(-c2nnc(SCC(=O)Nc3ccc(S(=O)(=O)Nc4cc(C)nc(C)n4)cc3)n2-c2ccc(OC)cc2)cc1	none (no result: FAS-TE inh, SENP1 inh)
Cc1ccc(NC(=O)c2nc[nH]c2C(=O)NCCCCCNC(=O)OC(C)(C)C)cc1	none
C[C@H](CO)N1C[C@H](C)[C@@H](CN(C)C(=O)NC2CCCCC2)Oc2c(NC(=O)Nc3ccc4c(c3)OCO4)cccc2C1=O	FAS-TE inh 82 | FAS-TE inh conf 85
COc1ccc2[nH]c3c(c2c1)CCN1C(=O)C(CC(=O)NC(C)(C)C)C[C@H](C(=O)N2CCOCC2)[C@@]31CCC1CCCC1 (some centres not stated)	FAS-TE inh 53 | FAS-TE inh conf 69

Assay outcomes from PubChem BioAssay.
